As a reminder, the EC50 is the concentration that produces a half-maximal response. The low end stands for higher potency in that assay, the high end for lower potency in that assay. One may read the Ki as a measure of affinity in units of concentration, obtained from inhibition or displacement. A higher Ki goes with lower affinity. What is called inhibition in vivo is the percentage by which the read-out fell short of the control. A low value points to a response near the control. A word on the Inhibition: it is the relative decrease from the control value, in per cent. High values mean a response far below the control, low ones a response near the control.

SMILES strings stand for the structures. Residues, ends and D or L forms follow the SMILES beside them. Where only a bound is given, the exact number is not on record here.

Test [1] has as its target Mu-type opioid receptor (Cavia porcellus, UniProt P97266). The test is described as follows: Inhibition of mu opioid receptor mediated GTPgammaS binding to CHO cell membranes. The format is functional.
Test [2] has as its target Delta-type opioid receptor (Rattus norvegicus, UniProt P33533). The test is described as follows: Binding affinity for delta opioid receptor of rat brain. The method, boiled down: (§1)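 Male Wistar rat forebrain membranes in 50 mM Tris HCl pH 7.4 with 5 mM MgCl2. Incubated 2.5 h at 25 °C with ~4 nM [3H]DPDPE (δ) or ~0.8 nM [3H]DAMGO (μ). Filtered, rinsed with 10 mM HEPES pH 7.4 and counted by liquid scintillation. Ki derived from a range of test concentrations; single-concentration data expressed as % inhibition of specific binding.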

Test [3] deals with Delta-type opioid receptor (Homo sapiens, UniProt P41143). The test can be described thus: Inhibition of delta opioid receptor mediated GTPgammaS binding to CHO cell membranes. The format is functional. An outline of the steps:
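Purchased CHO-hδ cell membranes at 10 µg/mL, coupled to SPA beads at 5 mg/mL. Incubated with 0.5 nM [35S]GTPγS and 50 µM GDP in 50 mM HEPES pH 7.6 with 5 mM MgCl2, 100 mM NaCl, 1 mM DTT and 1 mM EDTA. Increasing agonist concentrations stimulated binding. Basal binding measured without agonist; nonspecific binding with 10 µM unlabeled GTPγS.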

Test [4] concerns the target Mu-type opioid receptor (Rattus norvegicus, UniProt P33535). The test is described as follows: Binding affinity for Mu opioid receptor of rat brain. The method, boiled down:
as §1

The target in test [5] is Opioid receptors; mu & delta (Rattus norvegicus) (UniProt P33533+P33535). The test is described as follows: Selectivity for mu 1 and delta 1 opioid receptors. The format is protein assay.
Test [6] concerns the target Kappa-type opioid receptor (Homo sapiens, UniProt P41145). The test can be described thus: Inhibition of rabbit vas deferens contractions. The format is functional, Oryctolagus cuniculus. The settings on record: target entry is the homologue from another species. The method, boiled down:
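κ functional study run on rabbit vas deferens tissue.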

For test [7], the system named is Mus musculus. The test is described as follows: Percent inhibition of mouse abdominal constriction at a dose of 100 mg/kg when administered subcutaneously. The format is functional. The settings on record: Abdomen, sc, route subcutaneous. The method, boiled down: (§2)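 Male CD1 mice (18–40 g), n = 10 per group, dosed sc (10 mL/kg volume) or icv. Then challenged ip with acetylcholine bromide dissolved in distilled water (5.5 mg/kg as printed), given at 0.20 mL/20 g.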

The test system of test [8] is Mus musculus. The test can be described thus: Percent inhibition of mouse abdominal constriction at a dose of 10 ug upon intracerebro ventricular administration. The format is functional, Abdomen. An outline of the steps:
as §2

For test [9], the system named is Mus musculus. The test can be described thus: Percent inhibition of mouse abdominal constriction at a dose of 100 ug upon intracerebro ventricular administration. The format is functional, Abdomen. The method, boiled down:
as §2

The target in test [10] is Kappa-type opioid receptor (Cavia porcellus, UniProt P41144). The test is described as follows: Binding affinity for kappa opioid receptor of guinea pig cerebellum. The format is tissue-based.
Chain of Kappa-type opioid receptor (Cavia porcellus, UniProt P41144) (P41144 whole entry): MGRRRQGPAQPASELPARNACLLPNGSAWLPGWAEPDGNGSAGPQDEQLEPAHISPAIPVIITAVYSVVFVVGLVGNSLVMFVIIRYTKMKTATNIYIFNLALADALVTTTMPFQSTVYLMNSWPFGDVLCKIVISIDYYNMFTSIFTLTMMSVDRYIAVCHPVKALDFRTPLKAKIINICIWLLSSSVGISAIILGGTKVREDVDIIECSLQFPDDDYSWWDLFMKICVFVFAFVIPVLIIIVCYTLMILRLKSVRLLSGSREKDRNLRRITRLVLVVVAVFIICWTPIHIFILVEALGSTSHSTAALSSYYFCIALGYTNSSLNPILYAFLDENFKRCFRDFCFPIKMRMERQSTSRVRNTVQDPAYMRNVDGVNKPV

Chain of Mu-type opioid receptor (Rattus norvegicus, UniProt P33535) (P33535 whole entry): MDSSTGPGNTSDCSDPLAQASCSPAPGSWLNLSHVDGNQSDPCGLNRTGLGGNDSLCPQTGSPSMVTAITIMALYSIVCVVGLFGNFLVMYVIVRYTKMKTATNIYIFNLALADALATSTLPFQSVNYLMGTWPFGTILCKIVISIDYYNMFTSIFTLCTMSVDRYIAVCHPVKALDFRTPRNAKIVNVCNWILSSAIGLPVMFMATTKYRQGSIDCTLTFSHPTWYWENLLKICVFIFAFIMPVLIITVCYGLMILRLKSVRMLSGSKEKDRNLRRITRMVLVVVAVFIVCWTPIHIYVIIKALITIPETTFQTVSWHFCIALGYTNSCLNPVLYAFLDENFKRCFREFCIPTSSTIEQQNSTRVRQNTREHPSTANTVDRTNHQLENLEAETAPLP
Chain of Mu-type opioid receptor (Cavia porcellus, UniProt P97266) (P97266 whole entry): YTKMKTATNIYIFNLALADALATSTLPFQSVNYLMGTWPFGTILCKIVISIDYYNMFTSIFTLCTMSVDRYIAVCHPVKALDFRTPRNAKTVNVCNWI
Chain of Delta-type opioid receptor (Homo sapiens, UniProt P41143) (P41143 whole entry): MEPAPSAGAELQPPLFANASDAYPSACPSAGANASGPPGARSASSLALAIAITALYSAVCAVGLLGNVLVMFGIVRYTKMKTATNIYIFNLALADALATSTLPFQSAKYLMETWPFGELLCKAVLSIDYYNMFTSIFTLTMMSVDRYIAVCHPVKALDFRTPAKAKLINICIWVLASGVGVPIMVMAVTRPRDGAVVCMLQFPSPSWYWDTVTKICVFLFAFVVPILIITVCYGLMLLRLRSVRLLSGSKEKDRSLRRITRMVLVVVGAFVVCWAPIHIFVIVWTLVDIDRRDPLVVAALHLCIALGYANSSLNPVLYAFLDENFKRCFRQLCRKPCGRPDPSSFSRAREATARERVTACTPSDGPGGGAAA
Chain of Opioid receptors; mu & delta (Rattus norvegicus) (P33533 whole entry, looked up): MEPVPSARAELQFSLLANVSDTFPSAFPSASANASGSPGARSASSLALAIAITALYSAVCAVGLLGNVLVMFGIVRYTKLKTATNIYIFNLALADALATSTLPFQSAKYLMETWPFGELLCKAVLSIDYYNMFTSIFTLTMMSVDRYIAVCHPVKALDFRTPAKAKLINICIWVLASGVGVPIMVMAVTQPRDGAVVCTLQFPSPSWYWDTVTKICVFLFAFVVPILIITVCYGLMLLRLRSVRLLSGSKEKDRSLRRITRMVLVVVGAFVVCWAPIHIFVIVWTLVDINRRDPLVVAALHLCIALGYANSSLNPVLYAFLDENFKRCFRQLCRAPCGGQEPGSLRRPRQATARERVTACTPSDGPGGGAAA
Chain of Opioid receptors; mu & delta (Rattus norvegicus) (P33535 whole entry, looked up): as the sequence (P33535 whole entry) above
Chain of Delta-type opioid receptor (Rattus norvegicus, UniProt P33533) (P33533 whole entry): as the sequence (P33533 whole entry, looked up) above
Chain of Kappa-type opioid receptor (Homo sapiens, UniProt P41145) (P41145 whole entry): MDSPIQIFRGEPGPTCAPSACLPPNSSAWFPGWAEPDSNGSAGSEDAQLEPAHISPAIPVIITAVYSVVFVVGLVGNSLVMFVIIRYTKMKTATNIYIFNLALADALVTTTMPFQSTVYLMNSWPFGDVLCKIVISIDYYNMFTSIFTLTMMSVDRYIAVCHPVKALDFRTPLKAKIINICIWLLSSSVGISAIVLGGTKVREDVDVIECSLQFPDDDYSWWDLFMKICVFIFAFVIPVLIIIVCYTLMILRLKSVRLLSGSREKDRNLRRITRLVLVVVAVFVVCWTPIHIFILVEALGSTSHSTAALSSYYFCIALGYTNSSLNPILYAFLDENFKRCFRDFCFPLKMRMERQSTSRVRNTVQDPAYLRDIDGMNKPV

Compound `CN(C)C(=O)C(CCN1CCC(O)(c2ccc(Cl)cc2)CC1)(c1ccccc1)c1ccccc1` [LOPERAMIDE] showed an EC50 at Mu-type opioid receptor [1] of 58 nM. This compound registered a Ki in [2] of 50.1 nM.
As for `N[C@@H](Cc1ccc(O)cc1)C(=O)N1Cc2ccccc2C[C@H]1c1nc2ccccc2[nH]1` [listing 1 of 2 here], the EC50 at Mu-type opioid receptor [1] was > 10000 nM; in [3], 37 nM. Besides, the results for the Ki (in test [2]; at Mu-type opioid receptor [4]) were 15.1 nM and > 100 nM, respectively.
In turn, `N[C@@H](Cc1ccc(O)cc1)C(=O)N1Cc2ccccc2C[C@H]1c1nc(Br)c(-c2ccccc2)[nH]1` registered a Selectivity in test [5] of 14.
In the case of `N[C@@H](Cc1ccc(O)cc1)C(=O)N1Cc2ccccc2C[C@H]1c1nc2ccccc2[nH]1` (single isomer, unassigned) [listing 1 of 2 here], the Ki in test [2] was 49.6 nM; on Mu-type opioid receptor [4], > 100 nM. The EC50 in test [3] came out at 440 nM.
As for `Cc1[nH]c([C@@H]2CCCCN2C(=O)[C@@H](N)Cc2ccc(O)cc2)nc1-c1ccccc1`, the Selectivity in [5] worked out at 0.1. The half-maximal effective concentration (EC50) on Mu-type opioid receptor [1] was 153 nM; in test [3], 542 nM. The Ki stood at 21.5 nM in [2] and 1.5 nM on Mu-type opioid receptor [4].
Turning to `Cc1[nH]c([C@@H]2CCCN2C(=O)[C@@H](N)Cc2ccc(O)cc2)nc1-c1ccccc1`, the Selectivity in test [5] was < 0.02. Further, it took 1300 nM to reach a half-maximal effect on Mu-type opioid receptor [1] (EC50). The Ki in [2] is > 100 nM; at Mu-type opioid receptor [4], 23.1 nM.
As to `CCCc1c[nH]c([C@@H]2Cc3ccccc3N2C(=O)[C@@H](N)CC)n1`, the Ki (in [2]; at Mu-type opioid receptor [4]) was > 100 nM each time.
`CCCc1nc([C@@H]2Cc3ccccc3CN2C(=O)[C@@H](N)Cc2ccc(O)cc2)[nH]c1C`: the inhibitory constant (Ki) in test [2] was 62.7 nM; at Mu-type opioid receptor [4], > 100 nM. Besides, in [3], the response was half-maximal at 85 nM (EC50).
The compound `Cc1[nH]c([C@@H]2Cc3ccccc3CN2C(=O)[C@@H](N)Cc2ccc(O)cc2)nc1-c1ccccc1` (stereo in doubt) [listing 1 of 2 here] returned a Selectivity in [5] of 4.
In the case of `N[C@@H](Cc1ccc(O)cc1)C(=O)N1Cc2ccccc2C[C@H]1c1nc2ccccc2[nH]1` [listing 2 of 2 here], the Selectivity in test [5] was > 6.
Consider `Cc1[nH]c([C@@H]2Cc3ccccc3CN2C(=O)[C@@H](N)Cc2ccc(O)cc2)nc1-c1ccccc1` (stereo in doubt) [listing 2 of 2 here], for which the Ki came out at 19.4 nM in test [2] and 85.6 nM on Mu-type opioid receptor [4]. Further, the EC50 in test [3] came to 127 nM.
Compound `N[C@@H](Cc1ccc(O)cc1)C(=O)N1Cc2ccccc2C[C@H]1C(=O)NCCc1ccccc1` (HELM PEPTIDE1{Y.[Tic].[c1ccc(CCN[*:1])cc1]}$$$$V2.0) registered a Selectivity in test [5] of 13. Moreover, the EC50 worked out at 2120 nM at Mu-type opioid receptor [1] and 82 nM in test [3]. Moreover, the Ki was determined as 5.2 nM in [2] and 69 nM at Mu-type opioid receptor [4].
`Cc1[nH]c([C@@H]2Cc3ccccc3CN2C(=O)[C@@H](N)Cc2ccc(O)cc2)nc1-c1ccccc1` (stereo in doubt; 4c) [listing 1 of 2 here]: the EC50 was > 10000 nM at Mu-type opioid receptor [1] and 1.4 nM in test [3]. For the same compound, the Ki in [2] amounted to 0.3 nM; at Mu-type opioid receptor [4], 20.7 nM.
On the same counts, the results for `N[C@@H](Cc1ccc(O)cc1)C(=O)N1Cc2ccccc2C[C@H]1c1nc(-c2ccccc2)c(Br)[nH]1` are > 10000 nM, 1.9 nM, 0.11 nM and 11.6 nM.
In the case of `CCCc1[nH]c([C@@H]2Cc3ccccc3CN2C(=O)[C@@H](N)Cc2ccc(O)cc2)nc1C`, the Selectivity in test [5] is > 1.
`Cc1[nH]c([C@@H]2Cc3ccccc3CN2C(=O)[C@@H](N)Cc2ccc(O)cc2)nc1-c1ccccc1` (stereo in doubt; 4c) [listing 2 of 2 here] had a Selectivity in [5] of 75.
In test [5], `N[C@@H](Cc1ccc(O)cc1)C(=O)N1Cc2ccccc2C[C@H]1c1nc(-c2ccccc2)c[nH]1` had a Selectivity of 63. Besides, the EC50 in test [6] was > 30 nM; at Mu-type opioid receptor [1], 2400 nM; in test [3], 25 nM. In the test on Mus musculus [7], this compound yielded an inhibition in vivo at 100 mg/kg of 0%. The Inhibition is on record as 40% with Mus musculus [8] and 100% in the test on Mus musculus [9]. For the same compound, the Ki in test [2] worked out at 0.9 nM; in test [10], 124 nM; at Mu-type opioid receptor [4] it was 54.7 nM.
With `N[C@@H](Cc1ccc(O)cc1)C(=O)N1Cc2ccccc2C[C@H]1c1nc2ccccc2[nH]1` (single isomer, unassigned) [listing 2 of 2 here], in test [5], the Selectivity was > 2.
As for `CCCc1nc([C@@H]2Cc3ccccc3CN2C(=O)[C@@H](N)Cc2ccc(O)cc2)[nH]c1C` (single isomer, unassigned), the Ki (in [2]; at Mu-type opioid receptor [4]) was > 100 nM throughout.

Source of the values: ChEMBL document CHEMBL1137980, “Rationale, design, and synthesis of novel phenyl imidazoles as opioid receptor agonists for gastrointestinal disorders” (J Med Chem, 2004).
